Laboratory results published in ChEMBL document CHEMBL4118256, “Second Generation of Mannich Base-Type Derivatives with in Vivo Activity against Trypanosoma cruzi” (J Med Chem, 2018).
Calls of active or inactive are those of the source. The rule behind the calls is not given here.

What was measured:
[1] = tested on: Mus musculus; assay: (§1) Cardiotoxicity in Balb/c mouse infected with Trypanosoma cruzi MHOM/Pe/2011/Arequipa DTU 5 trypamastigotes assessed as decrease in ratio of creatine kinase in muscle to brain at […], po once daily for 5 consecutive days starting from day 10 post infection measured on day 16 post infection by biochemical analysis relative to control; type: toxicity, organism-based; parameters: scale not given: the % may be the effect or the level left; conditions: in vivo
Outline: (§2)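 Serum clinical chemistry in Arequipa-infected female BALB/c mice. Oral 20 mg·kg-1 per day for 5 days, started day 10 or day 75 pi. Samples taken at day 16 pi or day 81 pi, and on necropsy day. Markers: CK-MB and LDH (U/L), AST, ALT and alkaline phosphatase (U/L), total bilirubin. Results scored relative to infected untreated controls; uninfected reference n = 15.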

[2] = tested on: Mus musculus; assay: (§3) Hepatotoxicity in Balb/c mouse infected with Trypanosoma cruzi MHOM/Pe/2011/Arequipa DTU 5 trypamastigotes assessed as decrease in ratio of serum ALT to GPT level at 100 mg/kg, po once daily for 5 consecutive days starting from day 10 post infection measured on day 127 post infection by biochemical analysis relative to control; type: toxicity, organism-based; parameters: scale not given: the % may be the effect or the level left; conditions: in vivo
[3] = tested on: Mus musculus; assay: Cardiotoxicity in Balb/c mouse infected with Trypanosoma cruzi MHOM/Pe/2011/Arequipa DTU 5 trypamastigotes assessed as decrease in ratio of creatine kinase in muscle to brain at 100 mg/kg, po once daily for 5 consecutive days starting from day 75 post infection measured on day 127 post infection by biochemical analysis relative to control; type: toxicity, organism-based; parameters: scale not given: the % may be the effect or the level left; conditions: in vivo
[4] = tested on: Trypanosoma cruzi; assay: (§4) Antitrypanosomal activity against Trypanosoma cruzi MHOM/Pe/2011/Arequipa DTU 5 trypamastigotes infected in Balb/c mouse assessed as reduction in parasitaemia reactivation in esophagus tissue at 100 mg/kg, po pretreated once daily for 5 consecutive days starting from day 75 post infection followed by cyclophosphamide-induced immunosuppression on day 100 post infection every 4 days for a maximum of 3 doses measured on day 127 post infection by PCR method; type: functional; parameters: scale not given: the % may be the effect or the level left
Outline: (§5)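 Necropsy on day 127 pi after oral treatment and cyclophosphamide immunosuppression. Tissue DNA was amplified by PCR targeting the ~300 bp T. cruzi SOD gene, 200 nM each primer, 30 cycles with 55.5 °C annealing. Products run on 2 % agarose; positive organs counted out of six mice.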

[5] = tested on: Trypanosoma cruzi; assay: as §4, with “brain” for “esophagus”; type: functional; parameters: scale not given: the % may be the effect or the level left; outline: as §5
[6] = tested on: Trypanosoma cruzi; assay: as §4, with “stomach” for “esophagus”; type: functional; parameters: scale not given: the % may be the effect or the level left
[7] = tested on: Mus musculus; assay: as §3, with “Nephrotoxicity” for “Hepatotoxicity”, “increase” for “decrease”, “urea level in” for “ratio of”, “serum” for “serum ALT to GPT level”; type: toxicity, organism-based; conditions: in vivo
[8] = tested on: Trypanosoma cruzi; assay: as §4, with “in Ig-G level” for “in parasitaemia reactivation”, “in serum” for “in esophagus tissue”, “at 20” for “at 100”, “by ELISA” for “by PCR method”; type: functional, organism-based
Outline: (§6)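 Female BALB/c mice (8-10 weeks, 20-25 g), six per group, infected i.p. with 5 x 10^5 Arequipa bloodstream trypomastigotes. Compound was given orally once daily for 5 days from day 10 or day 75 pi, at 20 mg·kg-1 per day in 5 % DMSO/0.5 % HPMC. Anti-T. cruzi IgG in serum was measured by ELISA with Fe-SOD antigen, read as OD 490 nm.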

[9] = tested on: Mus musculus; assay: as §3, with “Nephrotoxicity” for “Hepatotoxicity”, “change” for “decrease”, “uric acid level in” for “ratio of”, “serum” for “serum ALT to GPT level”, “20” for “100”; type: toxicity, organism-based; conditions: in vivo
[10] = tested on: Mus musculus; assay: as §3, with “increase” for “decrease”, “AST” for “ALT”, “GOT” for “GPT”, “20” for “100”; type: toxicity, organism-based; conditions: in vivo
[11] = tested on: Mus musculus; assay: as §3, with “Cardiotoxicity” for “Hepatotoxicity”, “change” for “decrease”, “in” for “in ratio of”, “LDH” for “ALT to GPT”, “20” for “100”; type: toxicity, organism-based; conditions: in vivo; outline: as §2
[12] = tested on: Mus musculus; assay: as §3, with “increase” for “decrease”, “total bilirubin” for “ratio of serum ALT to GPT”, “20” for “100”, “16” for “127”; type: toxicity, organism-based; conditions: in vivo
[13] = tested on: Trypanosoma cruzi; assay: as §4, with “in stomach” for “in esophagus”, “at 20” for “at 100”, “day 10” for “day 75”; type: functional; parameters: scale not given: the % may be the effect or the level left
[14] = tested on: Mus musculus; assay: Cardiotoxicity in Balb/c mouse infected with Trypanosoma cruzi MHOM/Pe/2011/Arequipa DTU 5 trypamastigotes assessed as change in ratio of creatine kinase in muscle to brain at 20 mg/kg, po once daily for 5 consecutive days starting from day 10 post infection measured on day 16 post infection by biochemical analysis relative to control; type: toxicity, organism-based; conditions: in vivo; outline: as §2
[15] = tested on: Trypanosoma cruzi; assay: as §4, with “in adipose” for “in esophagus”, “at 20” for “at 100”; type: functional; parameters: scale not given: the % may be the effect or the level left; conditions: pooled result: one value given for 9 cell lines, strains, targets or settings; outline: as §5
[16] = tested on: Mus musculus; assay: as §3, with “increase” for “decrease”, “20” for “100”, “75” for “10”, “81” for “127”; type: toxicity, organism-based; conditions: in vivo
[17] = tested on: Trypanosoma cruzi; assay: Antitrypanosomal activity against Trypanosoma cruzi MHOM/Pe/2011/Arequipa DTU 5 trypamastigotes infected in Balb/c mouse assessed as reduction in splenomegaly at 20 mg/kg, po once daily for 5 consecutive days starting from day 75 post infection measured on day 127 post infection relative to control; type: functional, organism-based
[18] = tested on: Trypanosoma cruzi; assay: as §4, with “in brain” for “in esophagus”, “at 20” for “at 100”, “day 10” for “day 75”; type: functional; parameters: scale not given: the % may be the effect or the level left; outline: as §5
[19] = tested on: Mus musculus; assay: as §3, with “increase” for “decrease”, “20” for “100”, “16” for “127”; type: toxicity, organism-based; conditions: in vivo
[20] = tested on: Mus musculus; assay: as §3, with “Cardiotoxicity” for “Hepatotoxicity”, “in” for “in ratio of”, “LDH” for “ALT to GPT”, “20” for “100”, “75” for “10”; type: toxicity, organism-based; parameters: scale not given: the % may be the effect or the level left; conditions: in vivo; outline: as §2
[21] = tested on: Mus musculus; assay: as §3, with “Nephrotoxicity” for “Hepatotoxicity”, “urea level in” for “ratio of”, “serum” for “serum ALT to GPT level”, “20” for “100”, “16” for “127”; type: toxicity, organism-based; parameters: scale not given: the % may be the effect or the level left; conditions: in vivo
[22] = tested on: Trypanosoma cruzi; assay: Antitrypanosomal activity against Trypanosoma cruzi MHOM/Pe/2011/Arequipa DTU 5 trypamastigotes infected in Balb/c mouse assessed as reduction in Ig-G level in serum at 20 mg/kg, po once daily for 5 consecutive days starting from day 75 post infection measured on day 81 post infection by ELISA; type: functional, organism-based; outline: as §6
[23] = tested on: Mus musculus; assay: as §3, with “as increase” for “as decrease”, “serum AST” for “serum ALT”, “to GOT” for “to GPT”, “day 75” for “day 10”; type: toxicity, organism-based; conditions: in vivo
[24] = tested on: Mus musculus; assay: as §1, with “change” for “decrease”, “serum LDH level” for “ratio of creatine kinase in muscle to brain”, “75” for “10”, “81” for “16”; type: toxicity, organism-based; conditions: in vivo; outline: as §2
[25] = tested on: Mus musculus; assay: as §3, with “Nephrotoxicity in” for “Hepatotoxicity in”, “in urea level in” for “in ratio of”, “serum” for “serum ALT to GPT level”, “day 75” for “day 10”; type: toxicity, organism-based; parameters: scale not given: the % may be the effect or the level left; conditions: in vivo

COc1ccc(C(=O)CCN2CCN(c3ccc(Cl)cc3)CC2)cc1
Activity [1]: <= 20% | Activity [2]: <= 10% | Activity [3]: <= 10% | Activity [4]: 78% | Activity [5]: 78% | Activity [6]: 78%

COc1ccc(C(=O)CCN2CCN(c3ccc(F)cc3)CC2)cc1
Activity [7]: <= 10%

O=C(Cn1ccnc1[N+](=O)[O-])NCc1ccccc1 [BENZNIDAZOLE]
Activity [8]: Active | Activity [9]: < 10% | Activity [10]: > 40% | Activity [11]: < 10% | Activity [12]: <= 20% | Activity [13]: 33% | Activity [14]: < 10% | Activity [15]: 55% | Activity [16]: <= 20% | Activity [17]: Active | Activity [18]: 33% | Activity [19]: > 40% | Activity [20]: <= 20% | Activity [21]: <= 30% | Activity [22]: inactive

COc1ccc(C(=O)CCN2CCN(c3ccc([N+](=O)[O-])cc3)CC2)cc1
Activity [23]: <= 20% | Activity [24]: < 10% | Activity [25]: <= 10%
